{"data": "Results from different studies", "DRD1": "D(1A) dopamine receptor (DRD1, Homo sapiens, UniProt P21728)", "BCHE": "Cholinesterase (BCHE, Equus caballus, UniProt P81908)", "Sterol carrier protein 2": "Sterol carrier protein 2 (Aedes aegypti, UniProt Q86PR3)", "note": "Compare with care: the assays were run in different laboratories."}
{"SMILES": "CC(CCc1ccc(O)cc1)NCCc1ccc(O)c(O)c1 (stereo not drawn)", "target": "DRD1", "observed": "cAMP", "action": "agonist", "technique": "TR-FRET", "measurement": "EC50", "value": "13 µM"}
{"SMILES": "CNc1nc(C#Cc2ccc(Cl)s2)nc2c1ncn2[C@@H]1O[C@H](C(=O)OC)[C@@H](O)[C@H]1O", "target": "Sodium-dependent serotonin transporter (SLC6A4, Homo sapiens, UniProt P31645)", "observed": "ligand displacement", "technique": "radioligand", "notes": "cell membranes", "measurement": "Ki", "value": "> 10 µM"}
{"SMILES": "CN(C)C(=O)COC(=O)c1cc(-c2ccc([C@H]3C[C@H]4C[C@@H]3CN4)cc2)c2ccc(-c3ccc(C(F)(F)F)cc3)cc2c1", "target": "DRD1", "observed": "cell-free assay", "technique": "radioligand", "measurement": "Ki", "value": "1.4 to 2.2 µM"}
{"SMILES": "CC=C1[C@H]2C=C(C)C[C@]1(N(C)C)c1ccc(OC)nc1C2", "target": "BCHE", "observed": "enzyme activity", "action": "inhibitor", "technique": "Ellman", "measurement": "IC50", "value": "1350 µM"}
{"SMILES": "O=c1c(O)c(-c2ccc(O[C@@H]3O[C@H](CO)[C@@H](O)[C@H](O)[C@H]3O)c(O)c2)oc2cc(O)cc(O)c12", "target": "BCHE", "observed": "enzyme activity", "action": "inhibitor", "measurement": "Ki", "value": "0.0281 µM"}
{"SMILES": "CNC[C@H](O)c1cccc(O)c1", "target": "DRD1", "observed": "cAMP", "action": "agonist", "technique": "TR-FRET", "measurement": "EC50", "value": "2.8 µM"}
{"SMILES": "O=S(=O)(O)c1ccc(-c2c3nc(c(-c4ccc(S(=O)(=O)O)cc4)c4ccc([nH]4)c(-c4ccc(S(=O)(=O)O)cc4)c4nc(c(-c5ccc(S(=O)(=O)O)cc5)c5ccc2[nH]5)C=C4)C=C3)cc1", "target": "Galectin-7 (LGALS7, Homo sapiens, UniProt P47929)", "observed": "binding", "measurement": "Kd", "value": "9.5 µM"}
{"SMILES": "O=c1c(O)c(-c2ccc(O)c(O)c2)oc2cc(O)cc(O)c12", "target": "Sterol carrier protein 2", "observed": "ligand displacement", "measurement": "EC50", "value": "18.4 µM"}
{"SMILES": "C[C@H]1c2c[nH]c3cccc(c23)S[C@H]1C(=O)O", "target": "trpS (Geobacillus stearothermophilus, UniProt P00953)", "observed": "binding", "technique": "ITC", "measurement": "Kd", "value": "3.1 µM"}
{"SMILES": "N[C@H]1C[C@@H](CO)[C@H](c2ccc(-c3cc(C(=O)O)cc4cc(-c5ccc(C(F)(F)F)cc5)ccc34)cc2)C1", "target": "DRD1", "observed": "cell-free assay", "technique": "radioligand", "measurement": "Ki", "value": "1.4 to 2.2 µM"}
{"SMILES": "CC=C1[C@H]2C=C(C)C[C@]1(N(C)C)c1ccc(=O)[nH]c1C2", "target": "BCHE", "observed": "enzyme activity", "action": "inhibitor", "technique": "Ellman", "measurement": "IC50", "value": "224 µM"}
{"SMILES": "COc1cc(/C=C2\\CCC/C(=C\\c3cc(OC)c(OC)c(OC)c3)C2=O)cc(OC)c1OC", "target": "Sterol carrier protein 2", "observed": "ligand displacement", "technique": "fluorescence", "measurement": "EC50", "value": "12.1 µM"}
